Bioassay records from PubChem BioAssay.
PglD DTNB – C. jejuni PglD acetyltransferase inhibitors, primary screen, biochemical, DTNB colorimetric, single point. purified PglD enzyme, DTNB colorimetric CoA detection. inhibition, % at 12.5 µM. 360,000 tested, 0.098% active. AID 602405, 2012; in the data active means inhibition above about 16%, passing the limit was not always enough; inconclusive means no clear call, values can overlap the other calls
Cneo AK release – Cryptococcus neoformans cell lysis inducers, primary screen, AK release luminescence, single concentration. C. neoformans lysis, adenylate kinase release luminescence, 4 h; normalised: neutral wells 0, clomiphene wells 100. lysis activity, % at 15 µM. 360,000 tested, 0.2% active;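 active means mean lysis activity across replicates of at least 80%, whatever share of replicates individually reach that level; inactive means mean lysis activity below 80%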
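Assay system: log-phase C. neoformans yeast / Quantity: yeast cell density of 5 × 10^6 cells/mL / Medium: fresh YPD growth medium / Compound: single dose / Timing: static 4 h at 37 °C with compound, 1 h detection / Measured by: adenylate kinase release luminescence / Read-out: lysis from increased AK signal / Benchmarks: Clomiphene as positive lysis control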
FGF22 binding – binders of human FGF22 protein, primary screen, FGF22 synaptogenesis inhibitor project, biophysical, thermal shift, single point. recombinant FGF22 thermal shift, SYPRO orange fluorescence; percent of sucrose octasulfate shift, DMSO zero. activity (Tm shift, normalised), % at 9.99 µM. AID 651658, 2012. Fibroblast growth factor 22 (Homo sapiens), Q9HCT0. 340,000 tested, 1.5% active;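 active means mean Tm shift, scaled 0 neutral to 100 positive control, at about 1.3% or above, every replicate too, limit read from the data; inconclusive means no clear call, values can overlap the other calls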
Target sequence (Q9HCT0 whole entry, looked up): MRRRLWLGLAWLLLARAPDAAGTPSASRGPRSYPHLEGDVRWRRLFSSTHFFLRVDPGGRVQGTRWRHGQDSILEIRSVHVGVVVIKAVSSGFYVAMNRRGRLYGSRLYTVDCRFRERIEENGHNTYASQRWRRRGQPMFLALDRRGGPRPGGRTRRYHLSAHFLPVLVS
rRNA inh HTS – reduced GFP signal of wild-type E. coli, primary screen, bacterial rRNA inhibitor project, GFP/RFP fluorescence, OD600, single point; E. coli WT GFP vs humanized-ribosome RFP mutants, 24 h; active compounds read low; DMSO median 0, no signal -100; GFP signal change (wild-type ribosome), % (concentration not given with the values); 350,000 tested, 1.6% active;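 active means significant combined selectivity score with lowered wild-type GFP, culture density cut under 30%, mutant RFP and density less affected; inactive means any of these conditions unmet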
Vif imaging – HIV Vif self-association inhibitors, primary screen, imaging, HEK293T, single point; HEK293T cells, Vif self-association by quenched fluorescence, 24 h; inhibition, % at 7.49 µM; 340,000 tested, 0.35% active; AID 602346, 2012; in the data active means inhibition above about 50%, passing the limit was not always enough; inconclusive means no clear call, values can overlap the other calls; inactive means below about 31%
PGC1a acetyl inh – inhibitors of PGC1a acetylation signal, primary screen, cell-based, U2OS, AlphaScreen, inhibitor mode; inhibition, % at 15.6 µM; AlphaScreen anti-acetyl-lysine; with virally co-expressed GCN5 acetyltransferase; 350,000 tested, 0.17% active;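 active means every replicate shows inhibition of at least 40%; inconclusive means mean inhibition at least 40% but some replicate below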;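 further: 0% = neutral control wells and 100% = positive control wells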
AID977621 – growth inhibition of wild-type GFP E. coli, dose response, H69 mutant RFP, cherry-pick. shares compounds with rRNA inh HTS. E. coli wild-type GFP strain growth, fluorescence, 24 h. activity change, negative = inhibition at 50 µM. 1,900 tested, under 10 active. AID 977621, 2014;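 active means Wild-type ribosome reporter drop at least double the humanized mutant ribosome reporter drop, growth loss under a set limit; inconclusive means no clear call, values can overlap the other calls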;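 further: wild-type GFP and H69 mutant RFP strains grown together 50/50 in each well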
AID977628 – E. coli growth inhibition, wild-type GFP versus h24 humanized RFP strain, dose response, h24 mutant RFP vs wild-type GFP, cherry-pick; shares compounds with rRNA inh HTS; E. coli WT GFP strain growth, fluorescence, 24 h; activity change, negative = inhibition at 50 µM; 1,900 tested, under 10 active; AID 977628, 2014;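 active means compound lowering the normal-ribosome reporter at least twice as much as the humanized-ribosome reporter, growth loss under a set limit; inconclusive means no clear call, values can overlap the other calls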;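 further: wild-type GFP and h24 humanized RFP strains co-cultured 1 to 1 per well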
Starred values were filed as active, the others as inactive; ? = inconclusive; · = not tested or not shown. In the library only some 2.9% were active in any assay of this set; here they are far more common.

SMILES | PglD DTNB | Cneo AK release | FGF22 binding | rRNA inh HTS | Vif imaging | PGC1a acetyl inh | AID977621 | others
C[C@@H]1CCCCO[C@H](CN(C)C(=O)Nc2ccccc2)[C@H](C)CN([C@@H](C)CO)C(=O)c2cc(NC(=O)c3ccncc3)ccc2O1 | 0 | 0 | · | -3 | · | 5 | ·
N#Cc1ccc(-c2ccc(C3[C@H]4CNC[C@@H]3N4S(=O)(=O)c3ccc(-c4ccccc4)cc3)cc2)cc1 (stereo not given in full) | · | · | 0 | -18* | · | 4 | -5.4
Cc1nc(Nc2ccccc2)sc1C(=O)Nc1ccccc1 | · | · | 0 | -22* | 0 | · | ? | AID977628=?
COc1cc(C#N)ccc1OCC(=O)Nc1cccc(S(=O)(=O)N2CCCC2)c1 | · | · | 0 | -26* | -17 | -5 | · | AID977628=-13
CCCN(C)C[C@H]1Oc2ncc(-c3ccccc3)cc2C(=O)N([C@H](C)CO)C[C@H]1C | -5 | -1 | 0 | -1 | · | -5 | ·
COc1cc2c(cc1NC(=O)C(C)Sc1nc3ccccc3n1C)oc1ccccc12 (stereo not given) | · | · | · | · | -3 | · | ·
O=C(c1ccc2c(c1)CCN2S(=O)(=O)c1ccccc1)N1CCN(c2ccccc2)CC1 | -2 | 6 | 0 | -26* | -10 | -1 | · | AID977628=?
CC(C)(C)C1CCC(C(=O)OCC(=O)N2CCN(C(=O)c3ccco3)CC2)CC1 (stereo not given) | 5 | -1 | 0 | -22* | 18 | 3 | -5 | AID977628=-5.6
O=C(C[C@@H]1CC[C@H]2[C@@H](COC[C@H](O)CN2Cc2cc(F)ccc2F)O1)N1CCc2ccccc2C1 | 0 | -1 | 0 | -10 | · | 2 | ·
COC(=O)[C@]1(Sc2ccc(C)cc2)CC(=O)N[C@@H]1c1ccccc1 | · | · | 0 | -21* | · | · | -6.4 | AID977628=?
COc1ccc2c3c([nH]c2c1)[C@@H](CO)N(CC1CCOCC1)CC31CN(C(=O)c2ccc(F)cc2)C1 | · | · | 0 | 0 | · | · | ·
Fc1ccc(-c2nc3c(Cl)cc(C(F)(F)F)cn3c2Cc2ccsc2)cc1 | · | · | 0 | -17* | · | · | -12 | AID977628=-6.7
COc1ccc(NC(=O)CC2SC(=Nc3ccccc3)NC2=O)cc1 (stereo not given) | 3 | 0 | · | · | -1 | -43 | ·
Oc1ccc(-c2csc(Nc3ncccn3)n2)c(O)c1 | · | · | 0 | -10 | 8 | 10 | ·
COc1ccccc1N(C)S(=O)(=O)c1ccc(Cl)c(C(=O)NC2=NCCS2)c1 | -1 | 5 | 0 | -30* | 11 | -5 | -15 | AID977628=?
CNC[C@H]1OCCCC[C@@H](C)Oc2ccc(NC(=O)Nc3cccc4ccccc34)cc2C(=O)N([C@@H](C)CO)C[C@H]1C | 5 | 4 | 0 | -25* | · | 18 | · | AID977628=?
Cc1ccc(C)c(NC(=S)/C(=C(\[O-])c2ccc(OC(F)F)cc2)[n+]2ccccc2)c1 | 7 | 2 | 0 | 15 | -5 | · | ·
O=C(NCCCNC(=O)c1ccco1)c1ccc(Cl)cc1 | -3 | -5 | 0 | 1 | -4 | · | ·
CC(C)(C)c1cc(-c2n[nH]c(=S)n2-c2ccc(Cl)cc2)n[nH]1 | · | · | 0 | -31* | -1 | 7 | ?
COc1ccc(OC)c(NC(=O)COC(=O)CCNc2ccccc2OC)c1 | -3 | -1 | -1 | -20* | 3 | -4 | 5.9 | AID977628=-1.8
Cc1cccc(OCCn2c(=O)oc3ccc(C)cc32)c1 | 19 | -1 | 0 | -27* | 0 | -8 | 2.7 | AID977628=-1.3
CN(C)S(=O)(=O)c1cccc(C(=O)OCC(=O)Nc2sccc2C(N)=O)c1 | 0 | 0 | · | · | 18 | -4 | ·
N#Cc1ccsc1NC(=O)CSc1nnc(NC2CC2)s1 | 4 | -4 | 1 | -12* | -5 | ? | -13 | AID977628=-8.7
O=S(=O)(NOCc1ccc(Cl)cc1)c1ccc(Cl)cc1 | -4 | -1 | 0 | -39* | 8 | 0 | 6.8 | AID977628=-2.7
CC(=O)Nc1ccc(NC(=O)C2CCCCC2C(=O)O)cc1 (stereo not given) | · | · | · | · | 0 | · | ·
SMILES | PglD DTNB | Cneo AK release | FGF22 binding | rRNA inh HTS | Vif imaging | PGC1a acetyl inh | AID977621 | others
CN1C(=O)c2cc(NS(C)(=O)=O)ccc2OC[C@H]2O[C@H](CC(=O)N3CCOCC3)CC[C@@H]21 | -2 | 1 | 0 | -3 | · | · | ·
CCn1ncc(/C=N\NC(=O)c2ccc3c(c2)c(C)c(C)n3Cc2ccccc2)c1C | 3 | 0 | · | · | -18 | -12 | ·
O=C(NCCc1ccncc1)[C@H]1N[C@H]2c3ccc(/C=C/c4ccccc4)c(=O)n3C[C@H]2[C@@H]1CO | -2 | -3 | 0 | -3 | · | · | ·
COc1ccccc1NC(=O)CSc1ncc(CO)n1Cc1ccc(F)cc1 | -3 | 4 | 0 | -20* | 17 | -1 | -15 | AID977628=-14
C[C@@H]1CCCCO[C@H](CN(C)S(=O)(=O)c2cccs2)[C@H](C)CN([C@H](C)CO)C(=O)c2cc(NS(=O)(=O)c3ccccc3)ccc2O1 | 3 | -2 | · | -4 | · | -5 | ·
CC(C)[C@H](NC(=O)c1ccc([N+](=O)[O-])cc1Cl)C(=O)N1CCN(C/C=C/c2ccccc2)CC1 | · | · | 0 | -21* | 2 | 1 | · | AID977628=?
CC(=O)c1ccc(N2CCN(Cc3nc(Cc4ccccc4)no3)CC2)cc1 | · | · | 0 | -12 | · | · | ·
CC1=C(C(=O)OCC2CCCCC2)C(c2cccc(O)c2)NC(=O)N1 (stereo not given) | 6 | 1 | · | · | -3 | · | ·
O=C(C[C@H]1C=C[C@@H](NC(=O)C2CCOCC2)[C@H](CO)O1)Nc1ccc(-c2ccccc2)cc1 | 0 | -9 | 0 | 0 | · | 8 | ·
COc1cc(OC)c2c(c1)OC(=O)CC2c1ccc(C)cc1 (stereo not given) | -1 | -4 | 0 | -22 | 8 | · | ·
